Screening data: PubChem, The Scripps Research Institute Molecular Screening Center
procasp7 counter: counter-screen: procaspase-7 (human) activation; P55210; recombinant procaspase-7, Ac-DEVD-pNA absorbance 405 nm; D23A/D198A/D206A triple mutant, cannot self-cleave; scale: DMSO 0, 5 µM enzyme 100; activation, % at 8.5 µM; actives 0.093% (n = 330,000);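 active = percent activation above the screen-wide mean plus 3 SD, cut at about 25% in these data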
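Assay system: Uncleavable procaspase-7 mutant enzyme / Input: 2 µM procaspase-7 mutant as dispensed / Dosing: single nominal 8.5 µM compound dose, 0.8% DMSO final / Timing: 1 h enzyme–compound preincubation and 2 h substrate reaction, both 25 °C / Detection: p-Nitroaniline absorbance at 405 nm, read at 0 and 120 min / Replication: singlicate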
PLCb3 inh: PLC-beta3 (human) inhibition, primary screen. Q01970. actives 0.18% (n = 370,000). inhibition, % at 12.2 µM. Purified PLC-beta3, fluorogenic substrate, fluorescence; in the data active = inhibition above about 11%;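 note: 0% = median of compound wells on plate and 100% = full blocker control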
HGIII-sPLA2 inh: Blocks human group III sPLA2 activity; Q9NZ20; QFRET BODIPY PC-A2 liposome hydrolysis, fluorescence; inhibition, % at 12.2 µM; actives 0.56% (n = 370,000);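 active = inhibition above mean plus 3 SD of compounds lying within the high and low control bounds, cut at about 19% in these data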;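 note: 0% = median of test compound wells and 100% = no enzyme DMSO wells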
Target sequence (Q9NZ20 whole entry, looked up): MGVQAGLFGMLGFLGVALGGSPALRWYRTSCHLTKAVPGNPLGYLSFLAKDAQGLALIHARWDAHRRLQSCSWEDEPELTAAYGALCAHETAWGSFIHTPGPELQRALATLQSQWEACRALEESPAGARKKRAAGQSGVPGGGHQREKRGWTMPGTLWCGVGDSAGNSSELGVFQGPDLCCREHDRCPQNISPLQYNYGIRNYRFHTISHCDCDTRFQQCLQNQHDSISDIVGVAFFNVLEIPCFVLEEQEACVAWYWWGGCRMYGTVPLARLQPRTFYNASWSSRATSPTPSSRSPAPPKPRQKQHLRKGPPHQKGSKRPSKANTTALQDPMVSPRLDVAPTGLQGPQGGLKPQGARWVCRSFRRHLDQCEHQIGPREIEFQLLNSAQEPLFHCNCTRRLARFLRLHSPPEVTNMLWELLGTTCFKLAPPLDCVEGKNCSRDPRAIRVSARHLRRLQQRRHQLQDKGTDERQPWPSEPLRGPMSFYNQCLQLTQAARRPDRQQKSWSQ
PLCg1 inh: PLC-gamma1 (human) inhibition, primary screen; purified PLC-gamma1, fluorogenic substrate, fluorescence; inhibition, % at 12.2 µM; actives 0.84% (n = 370,000); AID 720700; in the data active = inhibition above about 9.5%
proCasp3 act: activates human procaspase-3 | P42574 | recombinant procaspase-3 D3A, Ac-DEVD-pNA absorbance 405 nm | activation, % at 8.5 µM | actives 0.11% (n = 330,000) | AID 463141;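 active = activation above the mean of all tested compounds plus 3 SD, cut at about 21% in these data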;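 note: 0% = DMSO alone and 100% = DMSO wells spiked with extra 5 µM PC-3 D3A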
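Test system: Procaspase-3 D3A mutant; medium: Zinc-free HEPES/NaCl buffer with 0.01% Triton X-100 at pH 7.4; reagent: DEVD-pNA substrate; doses: one concentration, 8.5 µM nominal, 0.8% DMSO; times: 1 h preincubation plus 2 h reaction at 25 °C; signal: Epi-absorbance at 405 nm of released p-nitroaniline, 0 and 120 min; replicates: singlicate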
sPLA2 confirm: human GIII-sPLA2 inhibition, confirmation; shares compounds with HGIII-sPLA2 inh; recombinant hGIII-sPLA2, BODIPY PC-A2 QFRET fluorescence; inhibition, % at 12.2 µM; actives 34% (n = 2,000); AID 743280;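 active = mean inhibition across triplicates above the hit cutoff set in the earlier primary screen, cut at about 19% in these data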;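 note: 0% = enzyme with DMSO and 100% = DMSO wells lacking enzyme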
535nm interf: 535nm fluorescence interference, HGIII-sPLA2 counter-screen | inhibition, % at 12.2 µM | BODIPY FL product fluorescence interference, QFRET | shares compounds with HGIII-sPLA2 inh | actives 8.5% (n = 2,000);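 active = average inhibition above the solvent-only control mean plus 3 SD, cut at about 6% in these data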;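 note: 0% = DMSO with substrate plus product and 100% = DMSO with substrate alone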
535nm interf DR: counter-screen for HGIII-sPLA2 inhibitors: 535nm fluorescence interference, dose response. shares compounds with HGIII-sPLA2 inh. BODIPY FL product fluorescence interference, cell-free. IC50, µM. 240 tested, under 10 active. AID 743455;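 active = IC50 at or below 10 µM; inactive = IC50 above 10 µM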
* hit, by the source's call; i = inactive; / = not tested or not shown; ! = not active in a repeat. Most compounds without a hit are left out; they make up all but 1.6% or so of the library.

SMILES	procasp7 counter	PLCb3 inh	HGIII-sPLA2 inh	PLCg1 inh	proCasp3 act	sPLA2 confirm	535nm interf	others
COc1ccc(S(=O)(=O)N2CCN(Cc3ccc4c(c3)OCO4)CC2)cc1F	12.9	-7.9	-6.8	0.2	7.0	/	/
COc1cccc(/C=N/n2c(-c3cc(C)[nH]n3)n[nH]c2=S)c1	4.1	-9.9	19.4*	4.8	-6.8	22.5*	0.9
CCOC(=O)c1c(CSC(=N)N)n(-c2ccccc2)c2cc(Br)c(OC(C)=O)cc12	7.9	-6.9	44.1*	1.7	-0.9	35.0*	-18.9	535nm interf DR=>122
Cc1ccccc1C(=O)NC(CC(C)C)C(=O)NCC(C)(C)N1CCOCC1 (stereo unspecified)	2.6	0.3	-0.2	6.0	0.8	/	/
CCN(CC)C(=O)CC[C@@H]1CC[C@]2(CCCN(Cc3ccncc3)C2)O1	/	0.5	-1.9	-3.1	/	/	/
c1ccc2[nH]c(SCc3cn4cccnc4n3)nc2c1	5.1	-39.6	23.0*	-27.8	1.4	-3.7	-6.5
O=C(Nc1ccc(Cl)cc1)c1csc([C@@H]2O[C@H](CO)[C@@H](O)[C@H]2O)n1	/	4.2	-2.6	4.7	/	/	/
Cn1ncc(Br)c1C(=O)N1CCOCC1	1.1	-0.5	20.2*	-3.1	-4.9	-5.8	-1.1
COc1cccc(C(Nc2ccccc2)c2ccc3ccc(C)nc3c2O)c1 (stereo unspecified)	/	-1.1	21.5*	-5.5	/	5.2	8.3*
Cc1cccc(NC(=S)NNC(=O)c2nn(C)cc2Cl)c1	-6.9	-3.7	37.4*	-0.2	-5.5	42.8*	0.6	535nm interf DR=>122
COC(=O)[C@]12C[C@H](CC(=O)N3CCN(C(=O)C4CC4)CC3)C(=O)N(Cc3ccco3)C1=C[C@H](C(C)C)O[C@@H]2C1CC1	/	-1.6	19.6*	6.8	/	-2.9	-20.2
CCOC(=O)C1CCCN(C(=O)C2CCC(CNS(=O)(=O)c3ccc(NC(C)=O)cc3)CC2)C1 (stereo unspecified)	5.1	3.6	-3.7	3.4	-4.5	/	/
COC(=O)c1ccc(Cl)c(NC(=O)CN2CCN(C)CC2)c1	-2.2	3.3	-2.8	-0.2	6.0	/	/
OC(Cc1ccncc1)c1ccccc1Cl (stereo unspecified)	/	1.9	0.3	-0.6	/	/	/
Cc1onc(-c2ccccc2)c1C(=O)NC(=S)NNC(=O)c1ccc(O)cc1O	-14.4	-0.2	23.5*	-1.6	-10.7	23.1*	2.6
COC(=O)c1sccc1NC(=S)Nc1ccccc1	-12.3	3.7	10.8	2.5	10.8	/	/
CNc1nc(Cl)nc(NC(C)(C)C)n1	4.3	0.9	1.4	-4.3	-4.1	/	/
COC(=O)c1cc(S(=O)(=O)Nc2cccc(-c3ccno3)c2)c[nH]1	/	-1.8	-11.4	-1.4	/	/	/
CCOC(=O)[C@@]12CCC3=C1N(CCC3)C(=O)[C@H](CC(=O)N1CCSCC1)C2	/	2.4	5.1	0.3	/	/	/
Cc1ccc(C(=O)NNC(=S)NC(=O)c2ccco2)cc1	-16.3	-3.5	21.8*	-0.7	-7.9	32.4*	-7.1	535nm interf DR=>122
CC[n+]1ccc(/C=C/c2ccc(N(C)C)cc2)c2ccccc21	/	-4.2	24.0*	2.5	/	46.1*	-11.2	535nm interf DR=>122
CCCCNc1c(-c2ccc(SC(C)CC)cc2)nc2ccc(Cl)cn12 (stereo unspecified)	/	-367.8	22.6*	-244.2	/	-7.8	-6.9
CCn1c(N)nc2c1c(=O)n(C)c(=O)n2C	7.3	0.4	5.4	3.1	8.4	/	/
O=c1[nH]c(NNC(=S)NCc2ccccc2)nc2c1C1(CCCCC1)Cc1ccccc1-2	-6.3	-40.4	22.9*	-26.9	0.8	31.7*	9.4*
Cc1c(Cl)c(C(=O)NNC(=S)Nc2ccccc2)nn1C	-5.2	0.6	29.0*	-1.8	-8.8	46.5*	-0.4	535nm interf DR=>122
SMILES	procasp7 counter	PLCb3 inh	HGIII-sPLA2 inh	PLCg1 inh	proCasp3 act	sPLA2 confirm	535nm interf	others
COc1ccc(-c2nc3ccccn3c2C=O)cc1	4.5	-3.6	10.1	-3.0	1.5	/	/
COC(=O)[C@]12C[C@H](CC(=O)N3CCOCC3)C(=O)N(Cc3ccc(Cl)cc3Cl)C1=C[C@H](C1CCCC1)O[C@@H]2C	/	1.7	77.0*	7.6	/	-15.9	-22.7
Cc1ccc(C(=O)Nc2nc(C(N)Cc3ccc(C(F)(F)F)cc3)cs2)cc1 (stereo unspecified)	/	-0.5	22.8*	1.5	/	4.7	-2.8
COc1ccc2nc(NNC(=O)C3COc4ccccc4O3)sc2c1 (stereo unspecified)	0.4	-25.2	21.8*	-20.5	-5.9	18.1	1.5
Cn1c(=O)c2c(ncn2CC(=O)OCC(=O)NC(c2ccccc2)c2ccccc2)n(C)c1=O	-3.8	0.7	21.1*	-2.8	-0.6	-1.1	-4.9
Nc1ccccc1Nc1cc(-c2ccccc2)nn1-c1cccc(Cl)c1	-7.2	-10.9	14.8	-6.4	-4.8	/	/
CCCC1C(C#N)=C(N)Oc2cc(C)n(C)c(=O)c21 (stereo unspecified)	24.1	-32.9	3.8	-25.3	17.6	/	/
CC1CCCN(C(C(=O)NC2CCCCC2)c2cc3c(cc2[N+](=O)[O-])OCO3)C1 (stereo unspecified)	8.4	-14.2	19.7*	-8.6	1.3	1.5	-16.3
CSC1=N/C(=C/c2cccnc2)C(=O)N1Cc1ccc(Cl)cc1	-19.7	-20.7	32.5*	-2.8	8.3	3.4	-14.1
O=C(NC(=S)N(Cc1ccccc1)c1ccccn1)C1CCCCC1	-8.3	8.0	23.7*	-0.2	5.9	7.6	-3.7
CC1(C)Oc2ccc(C(=O)NN)cc2NC1=O	3.2	-0.8	-6.8	-0.2	5.5	/	/
O=C(N/C(=C/c1ccc(Cl)cc1)C(=O)N1CCCC1)c1ccccc1	-2.0	1.0	2.4	-1.3	-4.8	/	/
COC(=O)[C@]12C[C@H](CC(=O)N3CCOCC3)C(=O)N(CCc3ccc(OC)c(OC)c3)C1=C[C@H](C(C)C)O[C@@H]2C1CC1	/	3.3	-2.7	2.5	/	/	/
O=C(N/N=C/c1ccc(Cl)cc1Cl)c1cccc(N2CCCC2=O)c1	-6.0	-7.8	4.5	0.6	-4.9	/	/
Cc1cc(C)[n+]2n1C(=O)C(c1ccccc1)=C2[O-]	3.4	-2.7	21.3*!	0.2	-0.4	4.6	-0.4
Cc1cccc(Nc2nnc(SCC(=O)Nc3ccccc3[N+](=O)[O-])s2)c1	-2.0	0.3	-38.8	2.8	-9.4	/	/
COc1cccc(CN(C)C(=O)CSCC(=O)Nc2cccc(C)c2)c1OC	1.6	-7.0	8.7	1.8	4.5	/	/
CC1=CC(C)(C)NC(=S)N1c1cccc2ccccc12	-5.8	0.8	20.1*	-0.6	1.6	30.8*	-4.9	535nm interf DR=>122
Cc1[nH]n(-c2ccccc2)c(=O)c1C(C[N+](=O)[O-])c1ccccc1Cl (stereo unspecified)	-4.1	-2.2	-5.1	0.3	3.2	/	/
